STAT3 act-1 – increases IL-6 driven STAT3 reporter signal; 190,000 tested, 0.91% active; U3A cells, IL-6 STAT3-luciferase reporter, luminescence; 100% = signal with IL-6 EC80 alone; AID 871; activation (% of control), % at 5.6 µM;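 active = activation above the screen-wide mean of compound activation plus 3 SD, cut at about 130% in these data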;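 note: 0% = background luminescence of wells with medium and substrate only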
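Detection: reporter luminescence signal / Assay system: STAT1-lacking human U3A cells, STAT3 luciferase reporter / Incubation: compound pre-incubation 1 h before IL-6, then 6 h stimulation at 37 °C / Control set: IL-6-only high control / Read-out: % activation relative to IL-6 control / Probe or stimulus: Interleukin-6, 33 ng/mL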
NF-kB neuron act – compounds increasing NF-kB expression in human neuronal cells; NF-kB reporter expression; stronger effect = higher value; fold change at 12.5 µM; 190,000 tested, 1.6% active; AID 1239; in the data active = fold change above about 3.3
APP 5'UTR act – APP 5'UTR luciferase reporter activation. SH-SY5Y APP 5'UTR luciferase reporter, luminescence; zero percent = DMSO vehicle wells. activation, % at 2 µM. 190,000 tested, 1% active;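 active = activation above a set limit, based on mean plus 3 SD of controls, cut at about 140% in these data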
STAT3 blocker – inhibitors of IL-6 induced STAT3 signaling; U3A cells, IL-6 STAT3-luciferase reporter, luminescence; host cell line lacks STAT1; AID 862; inhibition, % at 5.5 µM; 190,000 tested, 0.89% active;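 active = inhibition above the mean inhibition across all screened compounds plus 3 SD, cut at about 44% in these data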;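 note: 0% = DMSO only wells and 100% = 100 µM nifuroxazide control wells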
STAT1 inh – inhibitors of IFN-gamma induced STAT1 signaling; NIH 3T3 STAT1-luciferase reporter, luminescence; inhibition, % at 5.5 µM; 200,000 tested, 0.35% active; AID 920;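 active = inhibition above a set limit, the mean inhibition across all tested compounds plus 3 SD, cut at about 34% in these data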;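 note: 0% = IFN-gamma with DMSO and 100% = IFN-gamma with 300 µM nifuroxazide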
STAT1 act-1 – increases IFN-gamma driven STAT1 reporter signal; 200,000 tested, 2.6% active; NIH 3T3 STAT1-luciferase reporter, luminescence; 100% = IFN-gamma alone, no compound; activation (% of control), % at 5.5 µM; AID 932;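 active = activation above the screen-wide mean activation plus 3 SD, cut at about 130% in these data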;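 note: raw ratio to IFN-gamma control signal so 100% means no change and 0% no light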
STAT3 act-2 – confirmation of STAT3 signaling activators; U3A STAT3-luciferase reporter, IL-6 potentiation, luminescence; U3A cells lack STAT1; 100 means same as IL-6 alone; 1,200 tested, 64% active; shares compounds with STAT3 act-1; potentiation (% of control), % at 5.7 µM; AID 1267;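 active = percent activation of the STAT3 luciferase reporter above a set limit taken from the earlier primary screen, cut at about 130% in these data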;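 note: 0% = background signal of medium plus substrate and 100% = median of IL-6 with DMSO wells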
NFkB act STAT3ct – activates NF-kappaB, counter-screen to STAT3 activators; shares compounds with STAT3 act-1; human cells, NF-kappaB reporter activation; activation (% of control), % at 5.7 µM; 1,200 tested, 11% active; AID 1309; in the data active = activation above about 120%;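 note: reporter induced by TNF-alpha stimulation; 100% = median of stimulated DMSO wells and 0% = no signal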
STAT1 act-2 – activates STAT1, counter-screen to STAT3 activators; shares compounds with STAT3 act-1; NIH 3T3 STAT1-luciferase reporter, IFN-gamma, luminescence; activation (% of control), % at 5.7 µM; 1,200 tested, 13% active; AID 1318;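 active = activation above the solvent-only control well mean plus 3 SD, set per screening run, cut at about 120% in these data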;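 note: 100% = IFN-gamma with DMSO median signal so 100% means no change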
* hit, by the source's call; . = no result given. An excerpt weighted towards active compounds, which were near 5.1% of everything screened.

SMILES	STAT3 act-1	NF-kB neuron act	APP 5'UTR act	STAT3 blocker	STAT1 inh	STAT1 act-1	STAT3 act-2	NFkB act STAT3ct	STAT1 act-2
CCOc1ccccc1-c1nnc(SCC(=O)NC2CC3CCC2C3)n1CC (stereo not drawn)	160*	0.96	1	-60	-6	105	169*	127*	162*
O=C(c1ccc2ccccc2c1)C1CCCN(C(=O)c2noc3c2CCCC3)C1 (stereo not drawn)	97	1	36	7	11	89	.	.	.
O=C(CCc1nc2ccccc2s1)OCC(=O)c1ccc[nH]1	98	1.1	13	8	-1	100	.	.	.
Oc1ccc2ccccc2c1CNc1cnc2ccccc2c1	146*	1.1	.	-58	3	97	133*	99	104
O=C(Nc1ccc2c(c1)OCCO2)c1ccco1	75	2.2	93	33	-31	128	.	.	.
Cc1ccc2[nH]c(=O)cc(C(=O)OCC(=O)c3ccccc3)c2c1	109	1.1	-8	-12	-2	102	.	.	.
CCn1c(CSc2ncccn2)nnc1SCC(=O)N1CCc2ccccc21	148*	1.1	1	-50	11	90	123	103	94
O=C(N/N=C/c1cccs1)c1cncc(Br)c1	95	1.4	6	10	-5	105	.	.	.
Cc1nc2nc(-c3ccccc3)nn2c(C)c1Cl	179*	.	-14	-92	-15	114	169*	126*	138*
Cc1nn(CCC(N)=S)c2nc(-c3cccs3)cc(C(F)(F)F)c12	99	0.94	-10	4	-3	103	.	.	.
CC(=O)n1c2c(c3ccccc31)OC(N)=C(C#N)C2c1cccc(Cl)c1Cl (stereo not drawn)	141*	0.98	-6	-48	4	96	141*	104	89
Cc1ccc(CNC(=O)c2cc3c(-c4ccc(Cl)cc4)nn(C)c3s2)o1	155*	0.78	6	-55	26	76	152*	110	106
CC(C)OC(=O)CSc1nc(Cc2ccccc2)nc2ccccc12	106	1.2	5	-4	-2	100	.	.	.
O=C(NC(=S)Nc1nc(-c2ccccc2)cs1)c1cccs1	142*	0.96	10	-49	7	94	147*	98	87
CC(OC(=O)c1cccnc1SCc1cc(=O)n2ccccc2n1)c1ccccn1 (stereo not drawn)	153*	0.96	4	-69	-7	107	134*	100	99
CC(=O)NNc1ncnc2c1cnn2-c1ccccc1	94	0.95	-4	14	7	94	.	.	.
Brc1ccc(NCc2cccc3ccccc23)nc1	78	1.7	-12	30	-12	111	.	.	.
COc1ccc(NC(=O)c2ccc(-c3ccc([N+](=O)[O-])cc3)o2)cc1	98	1.1	19	4	-8	108	.	.	.
CC(C)Cc1cc(C(=O)Nc2cc(Cl)ccc2Cl)no1	138*	1.2	-4	-41	-1	100	137*	112	116
Cc1ccnc(NS(=O)(=O)c2ccc(NC(=O)c3ccc(S(=O)(=O)N4CCCC4)cc3)cc2)n1	100	0.9	0	6	-11	108	.	.	.
C=CCn1c(SCC)nc2sc3c(c2c1=O)CCc1ccccc1-3	137*	1.2	-9	-32	-1	101	113	104	100
O=C(NC(=S)N1CCCc2ccccc21)c1ccccc1	167*	1.7	28	-64	-2	102	149*	109	110
CCOC(=O)c1sc(Nc2nc3c(F)cccc3s2)cc1C	145*	1.4	90	-53	1	99	150*	134*	104
Cc1ccccc1-c1cc(-c2ccccc2O)on1	168*	9.7*	197*	-70	-3	102	184*	114	99
